Legend:
Type in all cases: functional
Set-up in all cases: scale not given: the % may be the effect or the level left
Conditions in all cases: route intraperitoneal
Rattus norvegicus [1] = test: Antihyperlipidemic effect in high fat diet-induced rat assessed as decrease in serum triglyceride level at 10 mg/kg, ip relative to control
Procedure, shortened: (§1)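 Male JCL:Wistar rats (150 g) on commercial chow 1 week, then high-fat diet (10 g soybean oil per 100 g, casein, α-cornstarch) 6 days, pair-matched for blood triglyceride and body weight. Compound suspended in 5% EtOH/saline, ip once daily for 3 days; controls get vehicle. Sacrificed 4 h after last dose (2–3 PM); serum separated at 1000 g, 4°. Six rats per group; percent of control; Student's t-test.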

Rattus norvegicus [2] = test: Antihyperlipidemic effect in high fat diet-induced rat assessed as decrease in serum triglyceride level at 20 mg/kg, ip relative to control; procedure, shortened: as §1
Rattus norvegicus [3] = test: Antihyperlipidemic effect in high fat diet-induced rat assessed as decrease in serum total cholesterol level at 20 mg/kg, ip relative to control; procedure, shortened: as §1
Rattus norvegicus [4] = test: Antihyperlipidemic effect in high fat diet-induced rat assessed as decrease in serum total cholesterol level at 10 mg/kg, ip relative to control; procedure, shortened: as §1

| SMILES | Activity (Rattus norvegicus [1]) [%] | Activity (Rattus norvegicus [2]) [%] | Activity (Rattus norvegicus [3]) [%] | Activity (Rattus norvegicus [4]) [%] |
| --- | --- | --- | --- | --- |
| COc1ccc([C@@H]2CC(=O)c3c(O[C@@H]4O[C@H](CO)[C@@H](O)[C@H](O)[C@H]4O)cc(O)cc3O2)cc1O | 100 | 90 | 101 | 88 |
| Oc1cc(O)c2c(c1)O[C@H](c1ccc(O)c(O)c1)[C@@H](O)C2 [CIANIDANOL] | 75 | 73 | 99 | 95 |
| O=C1C[C@@H](c2ccc(O)cc2)Oc2cc(O[C@@H]3O[C@H](CO)[C@@H](O)[C@H](O)[C@H]3O)cc(O)c21 [PRUNIN] | 90 | 107 | 91 | 102 |

Reference: ChEMBL document CHEMBL1158940, “Antihyperlipidemic effect of flavonoids from Prunus davidiana” (1991)
